In ChEMBL document CHEMBL1143389, “Synthesis, structure and antibacterial activity of new 2-(1-(2-(substituted-phenyl)-5-methyloxazol-4-yl)-3-(2-substitued-phenyl)-4,5-dihydro-1H-pyrazol-5-yl)-7-substitued-1,2,3,4-tetrahydroisoquinoline derivatives” (Bioorg Med Chem, 2009):
Values after ≈ are worked out from the molar mass of the structure shown.

System: Staphylococcus aureus
Assay: Antimicrobial activity against Staphylococcus aureus ATCC 6538 after 24 hrs by MTT assay
Conditions: ATCC 6538, 24 h

Row | MIC [µg/mL] | Structure (SMILES)
1 | 6.25 (≈ 11 µM) | Cc1oc(-c2ccccc2C(F)(F)F)nc1N1N=C(c2ccccc2C(F)(F)F)CC1N1CCc2ccccc2C1 (centres undefined)
2 | 3.12 (≈ 5.2 µM) | COc1ccc2c(c1)CN(C1CC(c3ccccc3C(F)(F)F)=NN1c1nc(-c3ccccc3C(F)(F)F)oc1C)CC2 (centres undefined)
3 | 0.78 (≈ 1.38 µM) | COc1ccc2c(c1)CN(C1CC(c3ccc(-c4ccco4)cc3)=NN1c1nc(-c3ccc(F)cc3F)oc1C)CC2 (centres undefined)
4 | 1.56 (≈ 2.85 µM) | COc1ccc2c(c1)CN(C1CC(c3ccc(-c4ccco4)cc3)=NN1c1nc(-c3ccccc3F)oc1C)CC2 (centres undefined)
5 | 3.12 (≈ 5.5 µM) | Cc1oc(-c2ccccc2C(F)(F)F)nc1N1N=C(c2ccc(-c3ccco3)cc2)CC1N1CCc2ccccc2C1 (centres undefined)
6 | 12.5 (≈ 22 µM) | COc1ccc2c(c1)CN(C1CC(c3ccccc3C(F)(F)F)=NN1c1nc(-c3ccc(F)cc3F)oc1C)CC2 (centres undefined)
7 | 1.56 (≈ 2.9 µM) | Cc1oc(-c2ccc(F)cc2F)nc1N1N=C(c2ccc(Cl)cc2Cl)CC1N1CCc2ccccc2C1 (centres undefined)
8 | 12.5 (≈ 26.6 µM) | Cc1oc(-c2ccccc2F)nc1N1N=C(c2ccccc2F)CC1N1CCc2ccccc2C1 (centres undefined)
9 | 6.25 (≈ 12 µM) | Cc1oc(-c2ccccc2C(F)(F)F)nc1N1N=C(c2ccccc2F)CC1N1CCc2ccccc2C1 (centres undefined)
10 | 25 (≈ 49.7 µM) | Cc1oc(-c2ccccc2C(F)(F)F)nc1N1N=C(c2ccccc2)CC1N1CCc2ccccc2C1 (centres undefined)

System: Pseudomonas fluorescens
Assay: Antimicrobial activity against Pseudomonas fluorescens ATCC 13525 after 24 hrs by MTT assay
Conditions: ATCC 13525, 24 h

Row | MIC [µg/mL] | Structure (SMILES)
11 | 50 (≈ 87.6 µM) | Cc1oc(-c2ccccc2C(F)(F)F)nc1N1N=C(c2ccccc2C(F)(F)F)CC1N1CCc2ccccc2C1 (centres undefined)
12 | 12.5 (≈ 20.8 µM) | COc1ccc2c(c1)CN(C1CC(c3ccccc3C(F)(F)F)=NN1c1nc(-c3ccccc3C(F)(F)F)oc1C)CC2 (centres undefined)
13 | 50 (≈ 88.2 µM) | COc1ccc2c(c1)CN(C1CC(c3ccc(-c4ccco4)cc3)=NN1c1nc(-c3ccc(F)cc3F)oc1C)CC2 (centres undefined)
14 | > 50 | COc1ccc2c(c1)CN(C1CC(c3ccc(-c4ccco4)cc3)=NN1c1nc(-c3ccccc3F)oc1C)CC2 (centres undefined)
15 | 50 (≈ 87.9 µM) | Cc1oc(-c2ccccc2C(F)(F)F)nc1N1N=C(c2ccc(-c3ccco3)cc2)CC1N1CCc2ccccc2C1 (centres undefined)
16 | 25 (≈ 44 µM) | COc1ccc2c(c1)CN(C1CC(c3ccccc3C(F)(F)F)=NN1c1nc(-c3ccc(F)cc3F)oc1C)CC2 (centres undefined)
17 | > 50 | Cc1oc(-c2ccc(F)cc2F)nc1N1N=C(c2ccc(Cl)cc2Cl)CC1N1CCc2ccccc2C1 (centres undefined)
18 | 50 (≈ 106 µM) | Cc1oc(-c2ccccc2F)nc1N1N=C(c2ccccc2F)CC1N1CCc2ccccc2C1 (centres undefined)
19 | > 50 | Cc1oc(-c2ccccc2C(F)(F)F)nc1N1N=C(c2ccccc2F)CC1N1CCc2ccccc2C1 (centres undefined)
20 | 50 (≈ 99.5 µM) | Cc1oc(-c2ccccc2C(F)(F)F)nc1N1N=C(c2ccccc2)CC1N1CCc2ccccc2C1 (centres undefined)

Molecular target: not listed separately
Assay: Inhibition of Bacillus subtilis DNA gyrase
Conditions: not given
Outline: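 Gyrase purified from B. subtilis cells at 0–4 °C. Cells were lysed with lysozyme in HEPES-KOH pH 8.0/sucrose/Mg acetate/DTT/PMSF for 2.5 h, then treated with KCl–Brij. The cleared lysate at 0.2 M KCl went onto a column, eluted with ATP–Mg acetate–KCl, then high KCl, then urea, and was dialyzed to 0.05 M KCl. The read-out was DNA supercoiling activity.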

Row | IC50 [µg/mL] | Structure (SMILES)
21 | 0.125 (≈ 0.221 µM) | COc1ccc2c(c1)CN(C1CC(c3ccc(-c4ccco4)cc3)=NN1c1nc(-c3ccc(F)cc3F)oc1C)CC2 (centres undefined)
22 | 0.25 (≈ 0.463 µM) | Cc1oc(-c2ccc(F)cc2F)nc1N1N=C(c2ccc(Cl)cc2Cl)CC1N1CCc2ccccc2C1 (centres undefined)

System: Escherichia coli
Assay: Antimicrobial activity against Escherichia coli after 24 hrs by MTT assay
Conditions: not given

Row | MIC [µg/mL] | Structure (SMILES)
23 | 50 (≈ 87.6 µM) | Cc1oc(-c2ccccc2C(F)(F)F)nc1N1N=C(c2ccccc2C(F)(F)F)CC1N1CCc2ccccc2C1 (centres undefined)
24 | 25 (≈ 41.6 µM) | COc1ccc2c(c1)CN(C1CC(c3ccccc3C(F)(F)F)=NN1c1nc(-c3ccccc3C(F)(F)F)oc1C)CC2 (centres undefined)
25 | 25 (≈ 44.1 µM) | COc1ccc2c(c1)CN(C1CC(c3ccc(-c4ccco4)cc3)=NN1c1nc(-c3ccc(F)cc3F)oc1C)CC2 (centres undefined)
26 | 25 (≈ 45.6 µM) | COc1ccc2c(c1)CN(C1CC(c3ccc(-c4ccco4)cc3)=NN1c1nc(-c3ccccc3F)oc1C)CC2 (centres undefined)
27 | 50 (≈ 87.9 µM) | Cc1oc(-c2ccccc2C(F)(F)F)nc1N1N=C(c2ccc(-c3ccco3)cc2)CC1N1CCc2ccccc2C1 (centres undefined)
28 | 25 (≈ 44 µM) | COc1ccc2c(c1)CN(C1CC(c3ccccc3C(F)(F)F)=NN1c1nc(-c3ccc(F)cc3F)oc1C)CC2 (centres undefined)
29 | > 50 | Cc1oc(-c2ccc(F)cc2F)nc1N1N=C(c2ccc(Cl)cc2Cl)CC1N1CCc2ccccc2C1 (centres undefined)
30 | > 50 | Cc1oc(-c2ccccc2F)nc1N1N=C(c2ccccc2F)CC1N1CCc2ccccc2C1 (centres undefined)
31 | > 50 | Cc1oc(-c2ccccc2C(F)(F)F)nc1N1N=C(c2ccccc2F)CC1N1CCc2ccccc2C1 (centres undefined)
32 | 50 (≈ 99.5 µM) | Cc1oc(-c2ccccc2C(F)(F)F)nc1N1N=C(c2ccccc2)CC1N1CCc2ccccc2C1 (centres undefined)

Molecular target: DNA gyrase (Staphylococcus aureus, UniProt P0A0K8+P20831)
Assay: Inhibition of Staphylococcus aureus DNA gyrase
Assay type: protein-complex assay
Conditions: not given

Row | IC50 [µM] | Structure (SMILES)
33 | 0.441 | COc1ccc2c(c1)CN(C1CC(c3ccc(-c4ccco4)cc3)=NN1c1nc(-c3ccc(F)cc3F)oc1C)CC2 (centres undefined)
34 | 0.927 | Cc1oc(-c2ccc(F)cc2F)nc1N1N=C(c2ccc(Cl)cc2Cl)CC1N1CCc2ccccc2C1 (centres undefined)

System: Bacillus subtilis
Assay: Antimicrobial activity against Bacillus subtilis ATCC 6633 after 24 hrs by MTT assay
Assay type: functional
Conditions: ATCC 6633, 24 h
Outline: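 Mueller-Hinton medium (casein hydrolysate, soluble starch, beef extract). Compounds were serially diluted in DMSO in medium, with an inoculum of about 10⁵ cfu/mL, and incubated at 37 °C for 24 h. MIC was read visually. MTT (2 mg/mL in PBS, pH 7.4) was then added for 4–5 h at room temperature. Dye was extracted with isopropanol containing 5% 1 mol/L HCl for 12 h, and OD was read at 550 nm.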

Row | MIC [µg/mL] | Structure (SMILES)
35 | 6.25 (≈ 11 µM) | Cc1oc(-c2ccccc2C(F)(F)F)nc1N1N=C(c2ccccc2C(F)(F)F)CC1N1CCc2ccccc2C1 (centres undefined)
36 | 3.12 (≈ 5.2 µM) | COc1ccc2c(c1)CN(C1CC(c3ccccc3C(F)(F)F)=NN1c1nc(-c3ccccc3C(F)(F)F)oc1C)CC2 (centres undefined)
37 | 0.78 (≈ 1.38 µM) | COc1ccc2c(c1)CN(C1CC(c3ccc(-c4ccco4)cc3)=NN1c1nc(-c3ccc(F)cc3F)oc1C)CC2 (centres undefined)
38 | 1.56 (≈ 2.85 µM) | COc1ccc2c(c1)CN(C1CC(c3ccc(-c4ccco4)cc3)=NN1c1nc(-c3ccccc3F)oc1C)CC2 (centres undefined)
39 | 1.56 (≈ 2.75 µM) | Cc1oc(-c2ccccc2C(F)(F)F)nc1N1N=C(c2ccc(-c3ccco3)cc2)CC1N1CCc2ccccc2C1 (centres undefined)
40 | 3.12 (≈ 5.5 µM) | COc1ccc2c(c1)CN(C1CC(c3ccccc3C(F)(F)F)=NN1c1nc(-c3ccc(F)cc3F)oc1C)CC2 (centres undefined)
41 | 1.56 (≈ 2.9 µM) | Cc1oc(-c2ccc(F)cc2F)nc1N1N=C(c2ccc(Cl)cc2Cl)CC1N1CCc2ccccc2C1 (centres undefined)
42 | 12.5 (≈ 26.6 µM) | Cc1oc(-c2ccccc2F)nc1N1N=C(c2ccccc2F)CC1N1CCc2ccccc2C1 (centres undefined)
43 | 6.25 (≈ 12 µM) | Cc1oc(-c2ccccc2C(F)(F)F)nc1N1N=C(c2ccccc2F)CC1N1CCc2ccccc2C1 (centres undefined)
44 | 12.5 (≈ 24.9 µM) | Cc1oc(-c2ccccc2C(F)(F)F)nc1N1N=C(c2ccccc2)CC1N1CCc2ccccc2C1 (centres undefined)
